Experimental findings from ChEMBL document CHEMBL1157729, “Structure-activity relationship and mechanism of action studies of manzamine analogues for the control of neuroinflammation and cerebral infections” (J Med Chem, 2010) are described below.

One data set deals with MDCK. The data set is described as follows: Apparent permeability across apical to basolateral side of MDCK cells expressing MDR. Format: ADME, cell-based, Canis lupus familiaris. The following applies: dog. In outline: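 MDR-MDCK cells (passage 12-40) seeded at 75,000 cells/cm2 and grown 8 days on Transwell inserts to a monolayer. Bidirectional transport over 2 h in HBSS pH 7.4 with test substance at 50 μM and caffeine (5 μM) as standard. Donor and receiver samples quantified by LC-MS. Cumulative amount transported plotted against time to derive apparent permeability.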

The nature of data set [1]: Antineuroinflammatory activity in LPS-stimulated rat neonatal microglia assessed as inhibition of PMA-induced superoxide anion production preincubated 15 mins prior to PMA challenge measured after 70 mins. Format: functional, cell-based.
For a further data set, the system named is Candida albicans. The data set is described as follows: Antifungal activity against Candida albicans ATCC 90028. Format: functional, organism-based. The essentials:
(§1)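 Broth microdilution per modified CLSI method; samples serially diluted in 20% DMSO/saline, tested in duplicate; inocula set by OD630 of suspensions in incubation broth; growth read at 630 nm before and after incubation; amphotericin B drug control.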

Data set [2] has as its system Plasmodium falciparum. The data set is described as follows: Antiplasmodial activity against chloroquine-sensitive Plasmodium falciparum D6 after 72 hrs by LDH assay. Format: functional, organism-based. Particulars: Plasmodium falciparum, D6, 72 h; read-out: IC50.
Another data set deals with Cryptococcus neoformans. In words: Antifungal activity against Cryptococcus neoformans ATCC 90113. Format: functional, organism-based. The essentials:
as §1

In data set [3] the test system is Mycobacterium tuberculosis. The data set is described as follows: Antimycobacterial activity against Mycobacterium tuberculosis H37Rv. Format: functional, organism-based.
Data set [4] can be described thus: Antineuroinflammatory activity in LPS-stimulated rat neonatal microglia assessed as inhibition of PMA-induced TXB2 production preincubated 15 mins prior to PMA challenge measured after 70 mins. Format: functional, cell-based.
Data set [5] relates to Plasmodium falciparum. The data set is described as follows: Antiplasmodial activity against chloroquine-resistant Plasmodium falciparum W2 after 72 hrs by LDH assay. Format: functional, organism-based. The following applies: Plasmodium falciparum, W2, 72 h; read-out: IC50.
Data set [6] concerns Mycobacterium intracellulare. The data set is described as follows: Antimycobacterial activity against Mycobacterium intracellular ATCC 23068. Format: functional, organism-based. In outline:
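Modified Franzblau method; samples serially diluted in 20% DMSO/saline, tested in duplicate; inoculum set by OD630; fluorescence read at 544ex/590em before and after incubation; ciprofloxacin drug control.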

The subject of a further data set is Vero. In words: Cytotoxicity against african green monkey Vero cells after 48 hrs by neutral red assay. Format: cell-based. The following applies: chlorocebus sabaeus. In outline:
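Vero cells seeded at 25,000/well and grown 24 h, then exposed to serially diluted samples for 48 h. Viable cells measured by neutral red assay, with doxorubicin as positive control. IC50 taken from dose-response curves.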

The test system of data set [7] is Mycobacterium intracellulare. In words: Ratio of IC50 for drug to ciprofloxacin against Mycobacterium intracellular ATCC 23068. Format: functional.
A short description of data set [8]: Antineuroinflammatory activity in LPS-stimulated rat neonatal microglia assessed as drug level causing 50% PMA-induced LDH release preincubated 15 mins prior to PMA challenge measured after 70 mins. Format: functional. The essentials: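 Neonatal rat microglia (2 × 10^5/well) primed with E. coli LPS 0.3 ng/mL for 17 h at 35.9 °C, washed with HBSS, given compound (0.01–10 μM) or DMSO 15 min, then PMA 1 μM; LDH read spectrophotometrically after 70 min; LDH50 relative to Triton X-100 (0.1%) release; duplicates.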
A general note: Release of lactate dehydrogenase indicates damage to the cell membrane.

The subject of data set [9] is Plasmodium berghei. The data set is described as follows: Antiplasmodial activity against Plasmodium berghei NK65 infected in Swiss Webster mice (Mus musculus) assessed as average parasitaemia at 200 mg/kg, perorally administered 1 day after infection measured after 28 days post infection. Format: functional. Particulars: route oral. The essentials:
(§2)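 Male Swiss Webster mice (18-20 g, ≥5/group) inoculated i.p. with 2×10^7 P. berghei NK-65 parasitized RBC, given a single oral dose (100 μl, SSV or dilute HCl vehicle); parasitemia by Giemsa-stained tail blood smears days 5–28; activity as % decrease versus untreated controls on day 5.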

Data set [10] concerns Plasmodium berghei. In words: Antiplasmodial activity against Plasmodium berghei NK65 infected in Swiss Webster mice (Mus musculus) assessed as inhibition of parasitaemia at 200 mg/kg, perorally administered 1 day after infection measured after 5 days post infection. Format: functional. The arrangement: Activity: scale not given: the % may be the effect or the level left. Particulars: route oral. In outline:
as §2

Data set [11] has as its system Plasmodium berghei. In words: Antiplasmodial activity against Plasmodium berghei NK65 infected in Swiss Webster mice (Mus musculus) assessed as average parasitaemia at 200 mg/kg, perorally administered 1 day after infection measured after 21 days post infection. Format: functional. The following applies: route oral. The essentials:
(§3)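 Male Swiss Webster mice (18-20 g), at least 5 per group, were inoculated ip with 2×10^7 P. berghei NK-65-parasitized red cells from a donor mouse and given a single oral dose (100 μl). Stock was made in SSV or 0.1 M HCl and diluted in SSV or 0.01 M HCl. Parasitemia was read from Giemsa-stained tail blood smears from day 5 to day 28. Cure meant no parasitemia through day 28.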

For data set [12], the system named is Plasmodium berghei. The data set is described as follows: Antiplasmodial activity against Plasmodium berghei NK65 infected in Swiss Webster mice (Mus musculus) assessed as average parasitaemia at 200 mg/kg, perorally administered 1 day after infection measured after 14 days post infection. Format: functional. Particulars: route oral. The essentials: as §3

The subject of data set [13] is Plasmodium berghei. The data set is described as follows: Antiplasmodial activity against Plasmodium berghei NK65 infected in Swiss Webster mice (Mus musculus) assessed as average parasitaemia at 200 mg/kg, perorally administered 1 day after infection measured after 5 days post infection. Format: functional. Particulars: route oral. The essentials:
as §3

For data set [14], the system named is Plasmodium berghei. The data set is described as follows: Antiplasmodial activity against Plasmodium berghei NK65 infected in Swiss Webster mice (Mus musculus) assessed as parasitaemia cure at 200 mg/kg, perorally administered 1 day after infection measured after 28 days post infection. Format: functional. The following applies: route oral. In outline: as §3

Molecules are shown by their SMILES. Converted amounts (≈) assume the structure as drawn.

With `Cl.O[C@]12C=C(c3nccc4c3[nH]c3ccccc34)[C@@H]3CCN(CCCC/C=C\CC1)C[C@@]31C[C@@H]3/C=C\CCCCN3[C@H]12` [MANZAMINE A HCL], the Papp – broadly, a coefficient for how fast a substance crosses the barrier – in the data set with MDCK was found to be 1.9 ×10⁻⁶ cm/s.

Regarding `COC(=O)C1Cc2c([nH]c3ccccc23)C(C2=C[C@@]3(O)CC/C=C\CCCCN4CC[C@@H]2[C@]2(C[C@@H]5/C=C\CCCCN5[C@H]23)C4)N1` (some centres undefined), the IC50 (commonly the midpoint of a concentration-inhibition curve) in data set [1] is 8600 nM; with Candida albicans, greater than 20 µg/mL; in the data set with Plasmodium falciparum [2] it was 0.1 µg/mL (≈ 0.164 µM); in the data set with Cryptococcus neoformans, 3.5 µg/mL (≈ 5.73 µM); in data set [4] it was 4900 nM; with Plasmodium falciparum [5], 0.17 µg/mL (≈ 0.278 µM). The results for the IC50 (in data set [6]; with Vero) were 0.06 µg/mL (≈ 0.0982 µM) and 1 µg/mL (≈ 1.64 µM), respectively. Moreover, in data set [3], the MIC (as a rule, the lowest concentration found to suppress growth) was greater than 64 µg/mL. Besides, in [7], the “Ratio IC50” value was 5. Moreover, in data set [8], the Activity was 5 µM.

With `COC(=O)c1cc2c([nH]c3ccccc32)c(C2=C[C@@]3(O)CC/C=C\CCCCN4CC[C@@H]2[C@]2(C[C@@H]5/C=C\CCCCN5[C@H]23)C4)n1`, the 50% inhibitory concentration (IC50) in data set [1] was 30 nM; in the data set with Candida albicans, 20 µg/mL (≈ 33 µM); in the data set on Plasmodium falciparum [2], 0.011 µg/mL (≈ 0.0181 µM); with Cryptococcus neoformans it was 2 µg/mL (≈ 3.3 µM); in [4], 110 nM; in the data set with Plasmodium falciparum [5] it was 0.015 µg/mL (≈ 0.0247 µM). For the same compound, the IC50 in [6] was less than 0.02 µg/mL; with Vero, 0.2 µg/mL (≈ 0.33 µM). This compound also returned an MIC in [3] greater than 64 µg/mL. Further, the “Ratio IC50” value in data set [7] was found to be 5. In addition, in data set [8], the Activity was greater than 10 µM.

Turning to `CCN(CC)CCCC(C)Nc1ccnc2cc(Cl)ccc12` (centres undefined) [CHLOROQUINE], the Activity worked out at 8% with Plasmodium berghei [9]; 100% with Plasmodium berghei [10]; 4% in the data set on Plasmodium berghei [11]; 0.2% in the data set on Plasmodium berghei [12]; 0% in the data set with Plasmodium berghei [13]; 80% in the data set with Plasmodium berghei [14].
